Test results from ChEMBL document CHEMBL1135624, “Parallel synthesis of potent, pyrazole-based inhibitors of Helicobacter pylori dihydroorotate dehydrogenase” (J Med Chem, 2002).
In brackets after ≈: the same amount, converted by molar mass.

Columns and labels:
Helicobacter pylori [1] = test: Minimum Inhibitory concentration against Helicobacter pylori; type: functional
Summary of the method: (§1)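 Whole-cell antimicrobial MIC against a reference American Type Culture Collection *H. pylori* strain, reported in μg/mL.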

[2] = target: Dihydroorotate dehydrogenase (quinone), mitochondrial (Homo sapiens, UniProt Q02127); test: Inhibition of human dihydroorotate dehydrogenase (DHODase)
Helicobacter pylori [3] = test: Minimum inhibitory concentration measured against compound 1 resistant Helicobacter pylori isolate; type: functional
Summary of the method: (§2)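 Spontaneously resistant H. pylori mutants were isolated by plating cells on the selecting pyrazole, with the same method for each of the two selecting agents. Each resistant isolate was then tested for MIC against the pyrazole not used to select it, as a cross-resistance check.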

Helicobacter pylori [4] = test: Minimum inhibitory concentration measured against compound 13 resistant Helicobacter pylori isolate; type: functional; summary of the method: as §2
[5] = Minimum inhibitory concentration measured against wild type.; type: functional; conditions: Helicobacter pylori; summary of the method: as §1

Sequence of Dihydroorotate dehydrogenase (quinone), mitochondrial (Q02127 whole entry): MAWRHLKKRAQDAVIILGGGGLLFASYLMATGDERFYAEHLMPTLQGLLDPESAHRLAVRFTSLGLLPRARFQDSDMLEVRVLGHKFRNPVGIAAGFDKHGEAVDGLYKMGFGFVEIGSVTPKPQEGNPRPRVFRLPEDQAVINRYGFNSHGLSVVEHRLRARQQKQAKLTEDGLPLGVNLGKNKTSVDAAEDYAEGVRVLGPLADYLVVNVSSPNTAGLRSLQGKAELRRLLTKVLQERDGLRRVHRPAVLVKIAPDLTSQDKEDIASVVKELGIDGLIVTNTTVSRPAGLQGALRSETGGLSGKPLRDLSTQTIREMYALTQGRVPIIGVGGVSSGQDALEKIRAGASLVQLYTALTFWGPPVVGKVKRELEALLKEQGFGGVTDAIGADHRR

Row | SMILES | MIC (Helicobacter pylori [1]) [µg/mL] | Ki [2] [µM] | MIC (Helicobacter pylori [3]) [µg/mL] | MIC (Helicobacter pylori [4]) [µg/mL] | MIC [5] [µg/mL]
1 | CC(C)CNC(=O)c1cc(C(=O)NCc2ccccc2)nn1-c1ccc(Cl)cc1 | > 64 | > 50 |  |  | 
2 | COc1ccc(-n2nc(C(=O)Nc3ccc(C(=O)N4CCCC4)cc3)cc2C(=O)NCc2ccccc2)cc1 | > 32 |  |  |  | 
3 | O=C(NCc1cccnc1)c1cc(C(=O)Nc2ccc(N3CCCCC3)cc2)n(-c2ccc(Cl)cc2)n1 | 2 (≈ 3.88 µM) | > 50 |  |  | 
4 | COc1ccc(-n2nc(C(=O)NCC(C)C)cc2C(=O)Nc2ccc(C(=O)N3CCCC3)cc2)cc1 | 64 (≈ 131 µM) | > 50 |  |  | 
5 | COc1ccc(-n2nc(C(=O)NCc3cccnc3)cc2C(=O)Nc2ccccc2)cc1 | 0.5 (≈ 1.17 µM) | > 50 | 32 (≈ 74.9 µM) | 24 (≈ 56.1 µM) | 0.5 (≈ 1.17 µM)
6 | O=C(NCc1ccccc1)c1cc(C(=O)Nc2ccccc2)n(-c2ccc(Cl)cc2)n1 | 0.125 (≈ 0.29 µM) | 50 |  |  | 
7 | Cc1ccc(CNC(=O)c2cc(C(=O)Nc3ccccc3)n(-c3ccc(Cl)cc3)n2)cc1 | 32 (≈ 71.9 µM) | > 50 |  |  | 
8 | COc1ccc(-n2nc(C(=O)NC(c3ccccc3)c3ccccc3)cc2C(=O)NCc2ccccc2)cc1 | > 32 | > 50 |  |  | 
9 | O=C(NCc1cccnc1)c1cc(C(=O)Nc2ccccc2)n(-c2ccc(Cl)cc2)n1 | 0.25 (≈ 0.579 µM) | > 50 |  |  | 
10 | NC(=O)c1ccc(NC(=O)c2cc(C(=O)NCc3ccccc3)nn2-c2ccc(Cl)cc2)cc1 | 8 (≈ 16.9 µM) | > 50 |  |  | 
11 | COc1ccc(-n2nc(C(=O)NCc3ccccc3)cc2C(=O)Nc2ccc(C(=O)N3CCCC3)cc2)cc1 | 3 (≈ 5.73 µM) | > 50 | > 64 | > 64 | 3 (≈ 5.73 µM)
12 | COc1ccc(-n2nc(C(=O)NCC3CCCO3)cc2C(=O)Nc2ccc(C(=O)N3CCCC3)cc2)cc1 (centres undefined) | > 32 | > 50 |  |  | 
